Laboratory results taken from the M2OR odorant receptor database.

Experiments:
Details in all cases: stereoisomer not certain
UniProt Q8VG27 = biological target: T1, UniProt Q8VG27
T1 sequence (whole entry): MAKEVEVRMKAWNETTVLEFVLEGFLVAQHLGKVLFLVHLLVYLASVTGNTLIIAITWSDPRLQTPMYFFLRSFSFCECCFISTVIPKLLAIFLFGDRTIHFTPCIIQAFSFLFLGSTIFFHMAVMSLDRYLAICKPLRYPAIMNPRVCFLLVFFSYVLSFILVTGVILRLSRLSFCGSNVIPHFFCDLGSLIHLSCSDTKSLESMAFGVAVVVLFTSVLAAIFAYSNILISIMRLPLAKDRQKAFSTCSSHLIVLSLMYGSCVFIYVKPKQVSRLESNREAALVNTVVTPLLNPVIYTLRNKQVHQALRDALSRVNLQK
Method in brief: (§1)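 Transient luciferase assays in mammalian cell lines were common, though methods varied by source. The values come from published papers and their supplementary material, with extra details from the original authors when needed. Responsive refers to a measured signal the original authors judged statistically different from baseline, and non-responsive (inactive) to the remainder.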

UniProt Q8VG28 = biological target: UniProt Q8VG28
Sequence of UniProt Q8VG28 (Q8VG28 as listed by the source): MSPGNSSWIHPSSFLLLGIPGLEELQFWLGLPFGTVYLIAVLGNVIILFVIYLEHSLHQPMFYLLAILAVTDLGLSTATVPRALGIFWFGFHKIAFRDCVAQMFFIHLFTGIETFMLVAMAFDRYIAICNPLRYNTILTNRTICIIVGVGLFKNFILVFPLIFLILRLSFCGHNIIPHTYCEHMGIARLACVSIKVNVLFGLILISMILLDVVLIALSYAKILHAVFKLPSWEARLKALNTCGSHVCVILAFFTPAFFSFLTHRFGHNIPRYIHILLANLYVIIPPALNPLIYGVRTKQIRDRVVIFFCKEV
Method in brief: as §1

UniProt Q8VG53 = biological target: T2, UniProt Q8VG53
T2 sequence (whole entry): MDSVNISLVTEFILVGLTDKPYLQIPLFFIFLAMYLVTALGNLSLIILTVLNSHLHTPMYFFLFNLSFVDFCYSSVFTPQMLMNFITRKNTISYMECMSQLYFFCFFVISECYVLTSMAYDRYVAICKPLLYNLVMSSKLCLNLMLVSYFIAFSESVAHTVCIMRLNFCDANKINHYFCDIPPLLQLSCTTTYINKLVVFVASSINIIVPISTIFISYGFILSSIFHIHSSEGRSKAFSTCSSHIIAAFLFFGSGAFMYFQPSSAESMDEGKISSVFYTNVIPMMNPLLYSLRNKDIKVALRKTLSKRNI
Method in brief: as §1

UniProt Q8VG64 = biological target: T3, UniProt Q8VG64
T3 sequence (whole entry): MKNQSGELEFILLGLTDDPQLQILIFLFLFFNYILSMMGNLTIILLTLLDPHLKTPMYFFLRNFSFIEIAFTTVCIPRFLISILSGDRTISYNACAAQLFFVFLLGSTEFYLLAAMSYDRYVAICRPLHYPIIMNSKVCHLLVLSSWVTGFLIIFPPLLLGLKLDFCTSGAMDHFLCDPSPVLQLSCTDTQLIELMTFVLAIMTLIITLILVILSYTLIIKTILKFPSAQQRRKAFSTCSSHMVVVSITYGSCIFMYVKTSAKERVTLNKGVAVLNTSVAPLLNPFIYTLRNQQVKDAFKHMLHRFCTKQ
Method in brief: as §1

UniProt Q8VGB9 = biological target: T4, UniProt Q8VGB9
T4 sequence (whole entry): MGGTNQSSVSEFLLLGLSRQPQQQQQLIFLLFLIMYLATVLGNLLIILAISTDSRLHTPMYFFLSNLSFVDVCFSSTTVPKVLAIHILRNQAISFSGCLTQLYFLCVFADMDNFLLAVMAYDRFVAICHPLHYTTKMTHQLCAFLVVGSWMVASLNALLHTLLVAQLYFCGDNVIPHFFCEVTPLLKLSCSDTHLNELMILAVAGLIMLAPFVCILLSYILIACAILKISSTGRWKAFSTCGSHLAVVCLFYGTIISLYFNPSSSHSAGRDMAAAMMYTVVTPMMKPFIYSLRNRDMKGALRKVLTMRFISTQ
Method in brief: as §1

UniProt Q8VGC6 = biological target: T5, UniProt Q8VGC6
T5 sequence (whole entry): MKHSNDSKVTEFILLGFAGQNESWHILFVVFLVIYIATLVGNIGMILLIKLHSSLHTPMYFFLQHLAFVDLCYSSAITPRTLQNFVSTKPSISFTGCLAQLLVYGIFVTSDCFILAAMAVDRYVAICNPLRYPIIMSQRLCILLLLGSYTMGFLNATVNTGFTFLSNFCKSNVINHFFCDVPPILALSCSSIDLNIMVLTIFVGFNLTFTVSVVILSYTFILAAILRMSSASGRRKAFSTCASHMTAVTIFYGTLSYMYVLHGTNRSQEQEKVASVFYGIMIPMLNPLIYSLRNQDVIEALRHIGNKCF
Method in brief: as §1

UniProt Q8VGJ3 = biological target: T6, UniProt Q8VGJ3
T6 sequence (whole entry): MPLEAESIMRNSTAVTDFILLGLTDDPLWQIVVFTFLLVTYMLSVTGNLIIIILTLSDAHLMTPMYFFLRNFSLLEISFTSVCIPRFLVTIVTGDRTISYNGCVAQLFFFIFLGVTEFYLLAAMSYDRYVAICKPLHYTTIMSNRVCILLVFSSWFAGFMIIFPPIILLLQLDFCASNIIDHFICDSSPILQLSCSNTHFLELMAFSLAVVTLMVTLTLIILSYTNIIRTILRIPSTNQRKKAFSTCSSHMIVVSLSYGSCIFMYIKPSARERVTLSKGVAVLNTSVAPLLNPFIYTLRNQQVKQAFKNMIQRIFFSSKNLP
Method in brief: as §1

UniProt Q8VGL0 = biological target: T7, UniProt Q8VGL0
T7 sequence (whole entry): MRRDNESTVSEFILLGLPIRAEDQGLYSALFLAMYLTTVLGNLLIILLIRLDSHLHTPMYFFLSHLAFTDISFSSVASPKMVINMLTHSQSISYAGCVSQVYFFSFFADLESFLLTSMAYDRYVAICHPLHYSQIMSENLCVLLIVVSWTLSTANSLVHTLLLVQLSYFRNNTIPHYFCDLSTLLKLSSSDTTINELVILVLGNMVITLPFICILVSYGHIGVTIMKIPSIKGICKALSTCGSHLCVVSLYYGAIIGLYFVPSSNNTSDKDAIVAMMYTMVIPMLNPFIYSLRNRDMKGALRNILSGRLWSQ
Method in brief: as §1

UniProt Q8VG49 = biological target: T8, UniProt Q8VG49
T8 sequence (whole entry): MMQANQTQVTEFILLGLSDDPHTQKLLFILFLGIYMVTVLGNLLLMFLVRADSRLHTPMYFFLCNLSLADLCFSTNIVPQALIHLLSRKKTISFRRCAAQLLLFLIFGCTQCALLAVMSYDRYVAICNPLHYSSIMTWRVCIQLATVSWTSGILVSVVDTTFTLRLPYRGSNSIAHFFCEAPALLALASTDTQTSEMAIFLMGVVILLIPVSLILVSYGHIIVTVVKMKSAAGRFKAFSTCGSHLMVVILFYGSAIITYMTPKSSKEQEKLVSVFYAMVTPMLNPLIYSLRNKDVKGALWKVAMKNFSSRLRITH
Method in brief: as §1

UniProt Q8VG77 = biological target: T9, UniProt Q8VG77
T9 sequence (whole entry): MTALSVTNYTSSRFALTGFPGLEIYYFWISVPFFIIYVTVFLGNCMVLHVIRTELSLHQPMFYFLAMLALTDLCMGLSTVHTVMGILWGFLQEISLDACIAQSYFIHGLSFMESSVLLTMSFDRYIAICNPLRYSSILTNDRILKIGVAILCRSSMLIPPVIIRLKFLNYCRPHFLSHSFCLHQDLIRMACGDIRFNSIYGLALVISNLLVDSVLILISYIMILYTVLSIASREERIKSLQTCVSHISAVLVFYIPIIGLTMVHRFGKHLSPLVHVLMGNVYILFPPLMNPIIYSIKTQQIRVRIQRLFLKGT
Method in brief: as §1

UniProt Q8VG96 = biological target: T10, UniProt Q8VG96
T10 sequence (whole entry): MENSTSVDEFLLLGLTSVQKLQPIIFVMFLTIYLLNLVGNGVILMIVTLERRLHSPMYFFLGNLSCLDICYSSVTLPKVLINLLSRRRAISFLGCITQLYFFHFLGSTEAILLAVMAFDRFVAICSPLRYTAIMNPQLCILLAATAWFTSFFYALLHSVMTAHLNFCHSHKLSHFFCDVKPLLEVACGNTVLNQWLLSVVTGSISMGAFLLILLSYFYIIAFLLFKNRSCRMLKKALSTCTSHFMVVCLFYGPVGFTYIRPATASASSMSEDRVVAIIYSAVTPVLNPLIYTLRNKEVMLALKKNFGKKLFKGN
Method in brief: as §1

UniProt Q8VGD7 = biological target: T11, UniProt Q8VGD7
T11 sequence (whole entry): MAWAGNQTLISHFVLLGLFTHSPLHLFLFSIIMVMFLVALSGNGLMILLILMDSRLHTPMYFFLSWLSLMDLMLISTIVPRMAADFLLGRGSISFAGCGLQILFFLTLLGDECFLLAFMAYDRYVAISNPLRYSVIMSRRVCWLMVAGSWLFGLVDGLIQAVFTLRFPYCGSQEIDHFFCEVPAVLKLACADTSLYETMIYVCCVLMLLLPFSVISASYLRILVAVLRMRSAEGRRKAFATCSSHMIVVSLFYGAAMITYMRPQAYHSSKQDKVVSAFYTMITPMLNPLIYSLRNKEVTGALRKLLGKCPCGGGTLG
Method in brief: as §1

UniProt Q8VGH1 = biological target: T12, UniProt Q8VGH1
T12 sequence (whole entry): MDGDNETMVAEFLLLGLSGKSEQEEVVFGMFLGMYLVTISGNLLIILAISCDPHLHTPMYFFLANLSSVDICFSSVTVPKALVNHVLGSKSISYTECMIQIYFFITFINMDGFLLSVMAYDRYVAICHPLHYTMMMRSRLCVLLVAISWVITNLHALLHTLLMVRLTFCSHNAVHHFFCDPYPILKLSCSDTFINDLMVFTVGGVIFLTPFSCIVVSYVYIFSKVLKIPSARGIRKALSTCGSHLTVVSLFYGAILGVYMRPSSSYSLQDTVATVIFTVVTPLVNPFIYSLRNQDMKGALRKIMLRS
Method in brief: as §1

UniProt Q8VGJ1 = biological target: T13, UniProt Q8VGJ1
T13 sequence (whole entry): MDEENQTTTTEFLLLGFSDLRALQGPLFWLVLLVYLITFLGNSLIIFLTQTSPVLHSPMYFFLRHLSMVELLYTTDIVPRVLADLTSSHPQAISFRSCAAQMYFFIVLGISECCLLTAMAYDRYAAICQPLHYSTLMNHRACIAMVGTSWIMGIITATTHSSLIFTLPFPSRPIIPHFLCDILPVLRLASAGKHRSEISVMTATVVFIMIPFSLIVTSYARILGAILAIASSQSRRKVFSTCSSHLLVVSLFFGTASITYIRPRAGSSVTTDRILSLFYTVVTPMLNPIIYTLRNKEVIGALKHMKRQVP
Method in brief: as §1

UniProt Q8VGJ5 = biological target: T14, UniProt Q8VGJ5
T14 sequence (whole entry): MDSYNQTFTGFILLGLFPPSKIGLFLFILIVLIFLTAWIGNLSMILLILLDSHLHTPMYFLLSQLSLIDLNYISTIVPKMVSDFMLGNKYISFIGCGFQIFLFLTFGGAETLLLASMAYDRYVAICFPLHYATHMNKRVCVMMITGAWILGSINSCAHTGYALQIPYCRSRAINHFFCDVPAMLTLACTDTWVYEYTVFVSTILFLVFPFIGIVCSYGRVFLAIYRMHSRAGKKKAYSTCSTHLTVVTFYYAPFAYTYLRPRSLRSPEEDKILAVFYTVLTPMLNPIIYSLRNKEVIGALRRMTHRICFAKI
Method in brief: as §1

UniProt Q8VGL7 = biological target: T15, UniProt Q8VGL7
T15 sequence (whole entry): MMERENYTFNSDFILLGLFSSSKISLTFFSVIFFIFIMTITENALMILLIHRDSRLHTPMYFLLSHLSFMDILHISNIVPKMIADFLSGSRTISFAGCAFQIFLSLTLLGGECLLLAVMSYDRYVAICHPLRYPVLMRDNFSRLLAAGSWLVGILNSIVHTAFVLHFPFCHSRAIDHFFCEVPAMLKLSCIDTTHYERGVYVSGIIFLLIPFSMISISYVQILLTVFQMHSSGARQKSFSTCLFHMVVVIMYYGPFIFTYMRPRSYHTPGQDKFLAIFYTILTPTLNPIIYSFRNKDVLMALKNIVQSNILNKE
Method in brief: as §1

Measured: odorant receptor agonist call

O=C(O)CCCCCBr
inactive: UniProt Q8VG27 | UniProt Q8VG28 | UniProt Q8VG53 | UniProt Q8VG64 | UniProt Q8VGB9 | UniProt Q8VGC6 | UniProt Q8VGJ3 | UniProt Q8VGL0

C=CCOC(=O)CCCCCC
inactive: UniProt Q8VG27 | UniProt Q8VG49 | UniProt Q8VG53 | UniProt Q8VG64 | UniProt Q8VG77 | UniProt Q8VG96 | UniProt Q8VGB9 | UniProt Q8VGC6 | UniProt Q8VGD7 | UniProt Q8VGH1 | UniProt Q8VGJ1 | UniProt Q8VGJ3 | UniProt Q8VGJ5 | UniProt Q8VGL0 | UniProt Q8VGL7

COc1cc(C(=O)O)ccc1O
inactive: UniProt Q8VG49 | UniProt Q8VG53 | UniProt Q8VG64 | UniProt Q8VG77 | UniProt Q8VG96 | UniProt Q8VGB9 | UniProt Q8VGC6 | UniProt Q8VGD7 | UniProt Q8VGH1 | UniProt Q8VGJ1 | UniProt Q8VGJ3 | UniProt Q8VGJ5 | UniProt Q8VGL0 | UniProt Q8VGL7
active: UniProt Q8VG27

CCCCCCCCO
inactive: UniProt Q8VG27 | UniProt Q8VG28 | UniProt Q8VG49 | UniProt Q8VG53 | UniProt Q8VG64 | UniProt Q8VG77 | UniProt Q8VG96 | UniProt Q8VGB9 | UniProt Q8VGD7 | UniProt Q8VGH1 | UniProt Q8VGJ1 | UniProt Q8VGJ3 | UniProt Q8VGJ5 | UniProt Q8VGL0 | UniProt Q8VGL7
active: UniProt Q8VGC6

C=C(C)C1CCC(C)C(=O)C1 (centres undefined)
active: UniProt Q8VGC6 | UniProt Q8VGJ5 | UniProt Q8VGL0
inactive: UniProt Q8VG27 | UniProt Q8VG49 | UniProt Q8VG53 | UniProt Q8VG64 | UniProt Q8VG77 | UniProt Q8VG96 | UniProt Q8VGB9 | UniProt Q8VGD7 | UniProt Q8VGH1 | UniProt Q8VGJ1 | UniProt Q8VGJ3 | UniProt Q8VGL7
